Assay [1] relates to MDA-MB-231. The experiment in a line: Cell cycle arrest in estrogen receptor deficient human MDA-MB-231 cells assessed as accumulation at S phase at 10 nM after 24 hrs using propidium iodide staining by flow cytometry relative to control. The class given is functional. Put shortly:
(§1)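 MDA-MB-231 cells in DMEM with 10% FBS and 2 mM L-glutamine, seeded at 18 × 10⁴ cells/mL. Exposed to test agent at the stated final concentration, or to 1% (v/v) ethanol vehicle, for 24, 48 or 72 h. Harvested by scraping and centrifugation, then RNase A treatment and propidium iodide DNA staining for at least 30 min at 37 °C. 10,000 cells per sample read at 488 nm by flow cytometry; mean ± SD of three experiments.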
(In flow cytometry, cells or beads pass a laser one at a time.)

The subject of assay [2] is MDA-MB-231. Nature of the assay: Cell cycle arrest in estrogen receptor deficient human MDA-MB-231 cells assessed as accumulation at G2/M phase at 10 uM after 72 hrs using propidium iodide staining by flow cytometry relative to control. The class given is functional. Put shortly: as §1

Regarding `COc1ccc(C2CC(=O)N2c2cc(OC)c(OC)c(OC)c2)cc1O` (configuration not stated), the figures for the Activity in assay [1] and in assay [2] were 12.55% and 21.81%, respectively.
